The source of these data is ChEMBL document CHEMBL5131562, “1,3-Dioxane-Linked Novel Bacterial Topoisomerase Inhibitors: Expanding Structural Diversity and the Antibacterial Spectrum” (ACS Med Chem Lett, 2022).

Data set [1] in a line: Cytotoxicity activity against human K562 cells assessed as inhibition of cellular growth. Type of data set: toxicity, cell-based. The method, boiled down:
(§1)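 Human K562 leukemia cells were tested alongside K/VP.5, an etoposide-resistant clonal subline derived from them that has reduced levels of human topoisomerase IIα. Cell growth inhibition was expressed as an IC50.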

Data set [2] deals with Staphylococcus aureus. Nature of the data set: Selectivity ratio of IC50 for inhibition of Staphylococcus aureus DNA topoisomerase 4 decatenation activity to IC50 for inhibition of Staphylococcus aureus DNA gyrase supercoiling activity.
The test system of data set [3] is Neisseria gonorrhoeae. In words: Antimicrobial activity against wild type Neisseria gonorrhoeae O strain incubated for 20 to 24 hrs by CLSI protocol based broth microdilution method. Type of data set: functional. Conditions: time 20-24 hrs. Background: Broth dilution looks for growth in wells or tubes with falling amounts of substance.
Data set [4] concerns Neisseria gonorrhoeae. Nature of the data set: Antimicrobial activity against Neisseria gonorrhoeae K strain harbouring type 2 topoisomerase GyrA S91F, D95N and ParC S87R, S88P mutant incubated for 20 to 24 hrs by CLSI protocol based broth microdilution method. Conditions: time 20-24 hrs. Type of data set: functional.
Data set [5] relates to Neisseria gonorrhoeae. In words: Antimicrobial activity against Neisseria gonorrhoeae G strain harbouring type 2 topoisomerase GyrA S91F and ParE G410V mutant incubated for 20 to 24 hrs by CLSI protocol based broth microdilution method. It is filed as functional. Conditions: time 20-24 hrs.
The test system of data set [6] is Neisseria gonorrhoeae. In words: Antimicrobial activity against wild type Neisseria gonorrhoeae F strain incubated for 20 to 24 hrs by CLSI protocol based broth microdilution method. It is filed as functional. Particulars: time 20-24 hrs.
Data set [7] relates to Neisseria gonorrhoeae. In words: Antimicrobial activity against wild type Neisseria gonorrhoeae P strain incubated for 20 to 24 hrs by CLSI protocol based broth microdilution method. Type of data set: functional. Particulars: time 20-24 hrs.
Data set [8] is described as follows: Metabolic stability in mouse liver microsomes assessed as half life. It is filed as ADME, Microsome. Background: Liver microsomes are vesicles of endoplasmic reticulum, rich in cytochrome P450 enzymes.
Data set [9] deals with Staphylococcus aureus. In words: Antibacterial activity against Staphylococcus aureus harbouring GyrA D83N mutant by CLSI method. Type of data set: functional.
For data set [10], the system named is Staphylococcus aureus. Nature of the data set: Antibacterial activity against cystic fibrosis isolate Staphylococcus aureus by CLSI method. Type of data set: functional.
The next data set concerns the target Topoisomerase IV (Staphylococcus aureus, UniProt P0C1S7+P0C1U9). In words: Inhibition of Staphylococcus aureus DNA topoisomerase 4 decatenation activity using kDNA as substrate incubated for 10 to 20 min by ethidium bromide/bromophenol blue staining based agarose gel electrophoresis analysis. Type of data set: protein-complex assay.
The test system of data set [11] is Staphylococcus aureus. In words: Antibacterial activity against Staphylococcus aureus ATCC 29213 by CLSI method. Type of data set: functional.
The test system of data set [12] is Neisseria gonorrhoeae. In words: Antimicrobial activity against wild type Neisseria gonorrhoeae Y strain harbouring type 2 topoisomerase GyrA S91F, D95G and ParC S87R mutant incubated for 20 to 24 hrs by CLSI protocol based broth microdilution method. Type of data set: functional. Conditions: time 20-24 hrs.
Data set [13] can be described thus: Cytotoxicity activity against human K/VP.5 cells assessed as inhibition of cellular growth. It is filed as toxicity, cell-based. In short, it runs like this: as §1
For data set [14], the target named is Voltage-gated inwardly rectifying potassium channel KCNH2 (Homo sapiens, UniProt Q12809). In words: Inhibition of hERG cardiac ion channel. It is filed as toxicity. The method, boiled down: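 hERG channel inhibition was run by a contract lab. […] Determinations were made in duplicate or triplicate (n = 2 or 3).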
On the technique in general: The hERG channel carries a current that helps repolarise heart muscle cells.

The target of the next data set is DNA gyrase (Staphylococcus aureus, UniProt P0A0K8+P20831). In words: Inhibition of Staphylococcus aureus DNA gyrase supercoiling activity incubated for 25 min by ethidium bromide/bromophenol blue staining based agarose gel electrophoresis analysis. It is filed as protein-complex assay.
The test system of data set [15] is Staphylococcus aureus. In words: Antibacterial activity against methicillin-resistant Staphylococcus aureus USA300 by CLSI method. It is filed as functional.
In data set [16] the test system is Neisseria gonorrhoeae. In words: Antimicrobial activity against wild type Neisseria gonorrhoeae V strain harbouring type 2 topoisomerase GyrA S91F, D95G and ParC S87R mutant incubated for 20 to 24 hrs by CLSI protocol based broth microdilution method. Type of data set: functional. Particulars: time 20-24 hrs.
The subject of data set [17] is Staphylococcus aureus. Nature of the data set: Antibacterial activity against Staphylococcus aureus 3527 by CLSI method. It is filed as functional.
For data set [18], the system named is Neisseria gonorrhoeae. Nature of the data set: Antimicrobial activity against wild type Neisseria gonorrhoeae ATCC 49226 incubated for 20 to 24 hrs by CLSI protocol based broth microdilution method. It is filed as functional. Conditions: time 20-24 hrs.

Values after ≈ are worked out from the molar mass of the structure shown.

Consider `O=C1COc2ccc(CN[C@H]3CO[C@H](CC4Cn5c(=O)ccc6ccc(F)c4c65)OC3)nc2N1` (stereo partly specified), for which the half-inhibitory concentration (IC50) (commonly the concentration that gives 50% inhibition) was determined as 101 µM in data set [1]; 1.3 µM at Topoisomerase IV; 127 µM in data set [13]; 30 µM in [14]; 1.6 µM at DNA gyrase. Further, the Ratio IC50 in the data set on Staphylococcus aureus [2] was 0.81. For the same molecule, the MIC (in general, the least concentration at which growth counts as inhibited) in the data set with Neisseria gonorrhoeae [3] was 0.25 µg/mL (≈ 0.536 µM); against Neisseria gonorrhoeae [4], 0.12 µg/mL (≈ 0.257 µM); in the data set with Neisseria gonorrhoeae [5], 0.25 µg/mL (≈ 0.536 µM); against Neisseria gonorrhoeae [6], 0.06 µg/mL (≈ 0.129 µM); against Neisseria gonorrhoeae [7], 0.25 µg/mL (≈ 0.536 µM); in the data set on Staphylococcus aureus [9], 4 µg/mL (≈ 8.58 µM). The MIC is 0.5 µg/mL (≈ 1.07 µM) against Staphylococcus aureus [10]; 0.5 µg/mL (≈ 1.07 µM) against Staphylococcus aureus [11]; 0.12 µg/mL (≈ 0.257 µM) against Neisseria gonorrhoeae [12]; 0.25 µg/mL (≈ 0.536 µM) in the data set with Staphylococcus aureus [15]; ≤ 0.03 µg/mL against Neisseria gonorrhoeae [16]; 0.25 µg/mL (≈ 0.536 µM) against Staphylococcus aureus [17]. The minimum inhibitory concentration (MIC) in the data set with Neisseria gonorrhoeae [18] stood at 0.12 µg/mL (≈ 0.257 µM). Further, in data set [8], the half-life (usually the time needed for the level to fall by half in the phase considered) amounted to 18.4 min.
On to `COc1ccc2ncc(F)c(C[C@H](O)[C@H]3OC[C@H](NC(=O)c4ccc5c(c4)OCCO5)CO3)c2n1`, for which the IC50 is 1.6 µM in [1]; 1.7 µM on Topoisomerase IV; 6 µM in data set [13]; > 100 µM in data set [14]; 0.23 µM on DNA gyrase. Besides, the Ratio IC50 in the data set with Staphylococcus aureus [2] came to 7.6. Also, the minimal inhibitory concentration (MIC) against Neisseria gonorrhoeae [3] is > 16 µg/mL; against Neisseria gonorrhoeae [4], > 16 µg/mL; against Neisseria gonorrhoeae [5], > 16 µg/mL; in the data set with Neisseria gonorrhoeae [6], 0.25 µg/mL (≈ 0.515 µM); against Neisseria gonorrhoeae [7], > 16 µg/mL; against Staphylococcus aureus [9] it was 2 µg/mL (≈ 4.12 µM). Further, the MIC worked out at 0.25 µg/mL (≈ 0.515 µM) against Staphylococcus aureus [10]; 0.25 µg/mL (≈ 0.515 µM) in the data set with Staphylococcus aureus [11]; 0.5 µg/mL (≈ 1.03 µM) against Neisseria gonorrhoeae [12]; 0.25 µg/mL (≈ 0.515 µM) with Staphylococcus aureus [15]; 0.25 µg/mL (≈ 0.515 µM) against Neisseria gonorrhoeae [16]; 0.25 µg/mL (≈ 0.515 µM) in the data set with Staphylococcus aureus [17]. The molecule also registered an MIC in the data set on Neisseria gonorrhoeae [18] of 4 µg/mL (≈ 8.24 µM). For the same molecule, in [8], the half-life was 14.2 min.
`CO/N=C(\C(=O)N[C@@H]1C(=O)N2C(C(=O)O)=C(CSc3nc(=O)c(O)nn3C)CS[C@H]12)c1csc(N)n1` [CEFTRIAXONE]: the MIC is 0.004 µg/mL (≈ 0.00721 µM) with Neisseria gonorrhoeae [3]; 0.008 µg/mL (≈ 0.0144 µM) against Neisseria gonorrhoeae [4]; ≤ 0.001 µg/mL against Neisseria gonorrhoeae [5]; ≤ 0.001 µg/mL against Neisseria gonorrhoeae [6]; ≤ 0.001 µg/mL in the data set on Neisseria gonorrhoeae [7]; 1 µg/mL (≈ 1.8 µM) against Neisseria gonorrhoeae [12]. For the same molecule, the minimal inhibitory concentration (MIC) in the data set with Neisseria gonorrhoeae [16] is 0.002 µg/mL (≈ 0.00361 µM); against Neisseria gonorrhoeae [18], 0.004 µg/mL (≈ 0.00721 µM).
Turning to `O=C1CSc2ccc(CN[C@H]3CO[C@H](CC4Cn5c(=O)ccc6ncc(F)c4c65)OC3)nc2N1` (stereo partly specified), the half-maximal inhibitory concentration (IC50) turned out to be 81.7 µM in data set [1]; 2.1 µM on Topoisomerase IV; 128 µM in data set [13]; 55 µM in data set [14]; 1.4 µM against DNA gyrase. Moreover, the Ratio IC50 with Staphylococcus aureus [2] amounted to 1.5. Moreover, the half-life in [8] turned out to be 36.4 min. The minimum inhibitory concentration (MIC) in the data set with Staphylococcus aureus [9] is 8 µg/mL (≈ 16.5 µM); against Staphylococcus aureus [10], 1 µg/mL (≈ 2.07 µM); in the data set with Staphylococcus aureus [11] it was 1 µg/mL (≈ 2.07 µM); with Staphylococcus aureus [15], 1 µg/mL (≈ 2.07 µM); against Staphylococcus aureus [17] it was 1 µg/mL (≈ 2.07 µM).
Consider `COc1ccc2ncc(F)c(C[C@H](O)[C@H]3OC[C@H](NCc4ccc5c(c4)OCCO5)CO3)c2n1`, for which the MIC against Neisseria gonorrhoeae [3] was ≤ 0.03 µg/mL; against Neisseria gonorrhoeae [4] it was ≤ 0.03 µg/mL; with Neisseria gonorrhoeae [5] it was 0.5 µg/mL (≈ 1.06 µM); against Neisseria gonorrhoeae [6], ≤ 0.03 µg/mL; with Neisseria gonorrhoeae [7] it was ≤ 0.03 µg/mL; with Neisseria gonorrhoeae [12], ≤ 0.03 µg/mL. Also, the minimal inhibitory concentration (MIC) in the data set on Neisseria gonorrhoeae [16] and against Neisseria gonorrhoeae [18] was ≤ 0.03 µg/mL throughout.
With `COc1ccc2ncc(F)c(C[C@H](O)[C@H]3OC[C@H](NCc4cc5c(nn4)OCCO5)CO3)c2n1`, the minimum inhibitory concentration (MIC) was 32 µg/mL (≈ 67.6 µM) in the data set on Neisseria gonorrhoeae [3]; > 32 µg/mL against Neisseria gonorrhoeae [4]; > 32 µg/mL in the data set on Neisseria gonorrhoeae [5]; 8 µg/mL (≈ 16.9 µM) in the data set on Neisseria gonorrhoeae [6]; 32 µg/mL (≈ 67.6 µM) against Neisseria gonorrhoeae [7]; 16 µg/mL (≈ 33.8 µM) against Neisseria gonorrhoeae [12]. For the same molecule, the MIC came to 8 µg/mL (≈ 16.9 µM) against Neisseria gonorrhoeae [16] and 32 µg/mL (≈ 67.6 µM) in the data set on Neisseria gonorrhoeae [18].
